Reference: paper PMC7518337 (Chemistry of materials : a publication of the American …, 2018)

Legend:
[1] = tested on: xenografted HCT116 p53^+/+ tumors; test: In vivo antitumor activity in colon cancer xenograft model; parameters: species or system BALB/c nude mice; details: for amounts of apoptotic cells in xenograft tumors (TUNEL assay): compared to the control, Figure 6E
Summary of the method: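 Nude mice carried subcutaneous HCT116 p53+/+ xenografts in the right flank. They were randomised into groups of n = 6 and dosed every other day on days 1, 3, 5, 7, 9, 11 and 13. Test compounds and Nutlin-3 were given at 3 mg/kg, doxorubicin at 1.5 mg/kg, and PBS served as control. Tumors were excised on day 13 for H&E and TUNEL staining (×200). Mean ± s.e., n = 5.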

[2] = In vivo safety evaluation during and after anticancer treatment; parameters: species or system mice
Summary of the method: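 Xenograft-bearing nude mice were treated with test compound or doxorubicin control over a 13-day regimen. During and after treatment, blood counts (WBC, RBC, thrombocytes), liver weight, serum ALT and AST, and CRE and BUN were determined. A hospital clinical laboratory ran these by standard procedures. Liver and kidney sections were H&E stained. Mean ± s.e., t-test.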

p53 and p21 expression = test: Western blot analysis of p53 and p21; type: cell-based; details: PSP-^DPMI 200 nM, Nutlin3 5 μM, 24 h, p53 in HCT116 p53^+/+, MCF7, A375, p21 in HCT116 p53^+/+, vs PSP, PBS control
HCT116 p53^+/+ cells = test: Cell cycle distribution; type: cell-based; details: 200 nM PSP-^DPMI, 5 μM Nutlin3, 24 h
[3] = clinical trial in liposarcoma; cited from earlier work

| SMILES | amounts of apoptotic cells in xenograft tumors (TUNEL assay) [1] | tumor pathomorphology (H&E) ([1]; tumors isolated on day 13, Figure 6C) | blood cell counts (WBCs, thrombocyte, RBCs) ([2]; Figure 8B–D) | kidney function and histology (CRE, BUN, H&E) ([2]; Figure 8I–K) | spleen health ([2]; Figure S15) | body weight ([2]; after a 13-day administration, Figure S14) | liver weight ([2]; compared to healthy mice, Figure 8E) | levels of liver enzymes ALT and AST ([2]; serum, compared to control or healthy mice, Figure 8F,G) | expression of p53 or p21 (p53 and p21 expression) | cell cycle effect (HCT116 p53^+/+ cells) | adverse events in patients [3] |
| --- | --- | --- | --- | --- | --- | --- | --- | --- | --- | --- | --- |
| COc1cccc2c1C(=O)c1c(O)c3c(c(O)c1C2=O)C[C@@](O)(C(=O)CO)C[C@@H]3O[C@H]1C[C@H](N)[C@H](O)[C@H](C)O1 [DOX, doxorubicin] | significantly increased | misshapen tumors and cells | a certain level of leukopenia and thrombopenia | symptoms of glomerular lesions | serious spleen failure | significant decrease of body weight | decreased liver weight | aberrant levels |  |  |  |
| COc1ccc(C2=N[C@@H](c3ccc(Cl)cc3)[C@@H](c3ccc(Cl)cc3)N2C(=O)N2CCNC(=O)C2)c(OC(C)C)c1 [Nutlin3] | significantly increased |  |  |  |  |  |  |  | significantly increased the expression of p53 or p21 | arrest in G0/G1 phase |  |
| CCOc1cc(C(C)(C)C)ccc1C1=N[C@@](C)(c2ccc(Cl)cc2)[C@@](C)(c2ccc(Cl)cc2)N1C(=O)N1CCN(CCCS(C)(=O)=O)CC1 [RG7112] |  |  |  |  |  |  |  |  |  |  | thrombocytopenia and neutropenia have been seen in many patients |
